# Source: PubChem BioAssay (Sanford-Burnham Center for Chemical Genomics)
# Most compounds without a hit are left out; they make up all but 1.9% or so of the library.
# APJ agonist: activates the human apelin receptor APJ | P35414 | CHO-K1 APJ PathHunter beta-arrestin, luminescence; 0% DMSO wells, 100% apelin | activation, % at 20 µM | hit rate 0.11% among 330,000 | AID 2520;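 active means activation more than six SD over the plate average, tested at 20 µM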;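 further: 0% = DMSO alone and 100% = apelin-13 at 10 nM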
#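 Assay system: CHO-K1 APJ beta-arrestin complementation cell line / Compound: single test compound dose, 20 µM final, 1% DMSO / Times: overnight seeding, 90 min compound at 25 °C, 1 h detection / Technique: beta-gal luminescence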
# CXCR6 inh: inhibitors of human CXCR6 receptor; AID 602244; CHO-K1 PathHunter CXCR6 beta-arrestin, luminescence; O00574; hit rate 0.36% among 360,000; inhibition, % at 20 µM; in the data active means inhibition above about 34%, passing the limit was not always enough;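 further: antagonist mode with CXCL16 agonist at 10 nM final; 0% = 10 nM CXCL16 with DMSO and 100% = unstimulated wells without agonist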
# Target sequence (O00574 whole entry, looked up): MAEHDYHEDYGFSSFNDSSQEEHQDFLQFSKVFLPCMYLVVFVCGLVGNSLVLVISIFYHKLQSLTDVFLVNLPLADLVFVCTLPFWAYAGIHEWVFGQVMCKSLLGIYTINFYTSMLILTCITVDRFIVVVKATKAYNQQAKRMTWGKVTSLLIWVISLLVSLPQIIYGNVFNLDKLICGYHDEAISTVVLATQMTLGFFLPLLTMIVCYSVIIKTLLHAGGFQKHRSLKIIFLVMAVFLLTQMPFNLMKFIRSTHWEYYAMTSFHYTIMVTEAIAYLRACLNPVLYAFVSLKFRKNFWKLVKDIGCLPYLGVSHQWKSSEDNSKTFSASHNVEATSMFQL
# EBI2 antag: EBI2 (human) antagonism | AID 651636 | inhibition, % at 5 µM | hit rate 0.81% among 360,000 | EBI2 beta-arrestin recruitment, luminescence, 7a,25-OHC stimulated | P32249; in the data active means inhibition above about 38%;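 further: enzyme fragment complementation signal reports receptor beta-arrestin coupling in cells; 0% = agonist plus DMSO wells and 100% = wells without agonist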
# CCR6 antag: blocks CCL20-driven beta-arrestin recruitment at human CCR6; inhibition, % at 20 µM; P51684; CHO-K1 CCR6 PathHunter beta-arrestin, luminescence, CCL20-stimulated; hit rate 0.49% among 340,000;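 active means compounds whose inhibition of the agonist-driven luminescence signal at 20 µM reaches about 50%, limit read from the data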;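 further: cells stimulated with CCL20 at 14 nM final; plate controls were DMSO with CCL20 for no effect and DMSO without agonist for full effect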
# H9c2 TAG inh: inhibitors of triacylglycerol accumulation. inhibition, % at 12.5 µM. hit rate 0.66% among 230,000. H9c2 cells, Nile Red lipid (TAG) fluorescence; cells loaded with 200 µM oleic acid. AID 651582;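 active means pattern-corrected inhibition of lipid staining of at least 50% with the nuclear-stain viability signal not falling by more than 50%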;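 further: 0% = DMSO wells and 100% = triacsin C control wells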
# APJ antagonist: APJ receptor antagonism | P35414 | CHO-K1 APJ beta-arrestin complementation, luminescence | inhibition, % at 20 µM | hit rate 0.32% among 330,000 | AID 2521;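 active means inhibition above about 40% at 20 µM, limit read from the data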;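 further: cells challenged with 10 nM apelin-13 agonist together with compound; plate controls were apelin-13 plus DMSO wells for no effect and DMSO wells lacking apelin-13 for full effect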
# EBI2 antag conf: EBI2 (human) antagonism, single concentration confirmation | EBI2 beta-arrestin luminescence, 7a,25-OHC antagonism | shares compounds with EBI2 antag | inhibition, % at 5 µM | AID 651997 | hit rate 29% among 2,400;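 active means inhibition of at least 50%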
# EBI2 agonist: EBI2 agonism counter-screen; AID 652000; 2,400 tested, under 10 active; EBI2-expressing cells, agonist mode, luminescence, 60 min; 0% vehicle, 100% 7α,25-dihydroxycholesterol control; activation, % at 5 µM; shares compounds with EBI2 antag;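 active means activation of at least 50%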
# bGal counter: counter-screen for EBI2 antagonists: E. coli beta-galactosidase inhibition; shares compounds with EBI2 antag; purified beta-galactosidase, luminescent Galacton Star, 15 min; inhibition, % at 5 µM; hit rate 1% among 2,400;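 active means replicate-average signal at least 3 plate SD below neutral wells, shown as high inhibition, flagging enzyme-inhibiting false positives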;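 further: 0% = DMSO wells with enzyme and 100% = wells lacking enzyme; higher means stronger loss of beta-gal luminescence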
# * marks the source's active call; other numbers are inactive results; . = not tested or not shown; ! = a repeat was not active.
SMILES,APJ agonist,CXCR6 inh,EBI2 antag,CCR6 antag,H9c2 TAG inh,APJ antagonist,EBI2 antag conf,EBI2 agonist,bGal counter
O=C(COC(=O)c1cc(=O)[nH]c2ccccc12)NCCc1ccccc1,-1,0,-2,13,-5,4,.,.,.
COc1ccc(OCC(=O)N2CCC3(CC2)CC(=O)c2ccccc2O3)cc1,-3,5,77*,6,0,-45,61*,1,6
COCCNC(=O)C1(C)CCCN(Cc2csc3ccccc23)C1 (centres undefined),.,-3,3,.,2,.,.,.,.
CCCCC[C@@H](C)N1C[C@@H](COCc2ccccc2)Oc2cc(N3CC[C@H](O)C3)ccc2S1(=O)=O,.,3,53*,.,.,.,18,-2,-14
Cc1ccc(NC(NC(=O)Cc2ccccc2)C(Cl)(Cl)Cl)cc1 (centres undefined),.,6,44*,21,.,.,6,1,5
CCCCCCSc1ccc(-c2nc3ccc(C)cn3c2NCc2ccccc2)cc1,-7,0,53*,3,-17,3,54*!,1,2
CC1CC(C)CN(c2ncc3c(n2)CC(c2ccccc2Cl)CC3=O)C1 (centres undefined),-5,18,40,22,-18,12,.,.,.
Cc1ccc2nc(-c3ccncc3)cc(C(=O)Nc3ccc(F)cc3C)c2c1,1,-1,51*,-7,.,10,64*,1,8
COc1cc(C2c3cc4c(cc3OC(N3CCCC3)C2C)OCO4)cc(OC)c1O (centres undefined),.,-3,-8,4,3,.,.,.,.
Oc1nc(Nc2ccccc2)sc1/C=C1\C=Nc2ccccc21,-5,8,20,9,6,1,.,.,.
COc1cc(C2Nc3cc(C)c(C)cc3NC3=C2C(=O)CC(C)(C)C3)ccc1OC(C)=O (centres undefined),-1,2,1,3,-7,-21,.,.,.
FC(F)(F)Oc1ccccc1C(c1nnnn1Cc1ccccc1)N1CCN(C/C=C/c2ccccc2)CC1 (centres undefined),.,23,67*,.,.,.,24,-1,6
O=C(COc1ccccc1F)N1CCN(S(=O)(=O)/C=C/c2ccccc2)CC1,-3,-13,55*,3,.,-5,27,1,2
CN(CCCn1ccc(NC(=O)OCc2ccccc2)nc1=O)Cc1ccco1,.,2,-5,.,5,.,.,.,.
Cc1ccccc1CS(=O)(=O)Cc1ccc(C(=O)NCCc2ccccc2)o1,-3,11,37*,17,.,4,28,0,2
Cc1ccc(C(=O)OCN2C(=O)c3ccccc3C2=O)o1,-2,-6,1,22,2,3,.,.,.
FC(F)(F)Oc1ccccc1C(c1nnnn1-c1ccc2c(c1)OCCO2)N1CCN(C/C=C/c2ccccc2)CC1 (centres undefined),.,21,81*,.,.,.,56*,1,4
CCN1C(=O)[C@@H]2[C@H](C1=O)[C@@H]1CC(C(=O)OC)=C[C@@H](C(=O)OC)C3C1=C(C(=O)C3(CC)CC)[C@@H]2C (some centres undefined),8,.,.,1,.,-6,.,.,.
COc1ccc(C)cc1NC(=O)COC(=O)C1CCN(C(=O)c2ccc(Cl)cc2)CC1,-1,-6,17,2,-5,15,.,.,.
COCCOC(=O)c1c(NC(=O)CN(C)c2ccccc2)sc(C(N)=O)c1C,-3,7,88*,1,7,-3,54*,3,11
Cc1cccc(C)c1Nc1nnc(SCc2cc([N+](=O)[O-])cc3c2OCOC3)s1,-1,-4,15,15,.,-12,.,.,.
O=C(c1csc2ccccc12)N1CCN(c2ccc(Cl)c(Cl)c2)CC1,2,-4,38,13,-4,16,.,.,.
CCN(c1ccccc1)S(=O)(=O)c1ccc2[nH]c(=O)c(=O)[nH]c2c1,0,7,-9,2,.,9,.,.,.
CCOCc1c(C(=O)NCC(c2ccco2)N2CCCC2)oc2ccccc12 (centres undefined),-4,7,1,6,3,-3,.,.,.
CCCS(=O)(=O)N1CCN(C(=O)COc2ccc(OC)cc2)CC1,-2,1,62*,-8,16,-25,42,2,11
SMILES,APJ agonist,CXCR6 inh,EBI2 antag,CCR6 antag,H9c2 TAG inh,APJ antagonist,EBI2 antag conf,EBI2 agonist,bGal counter
COc1cccc(CN2CCN(C(=O)c3ccc(-c4ccccc4)cc3)CC2)c1,-2,13,78*,-5,-7,-7,45,1,9
Cc1cc(C2(c3ccc(O)c(C)c3)C(=O)Nc3ccccc32)ccc1O,-1,5,67*,-9,-37,8,37,-1,-12
COc1cccc(C(=O)N2CCN(C(=O)c3ccc(-c4ccccc4)cc3)CC2)c1OC,-1,3,78*,4,-5,13,48,1,10
Cc1ccc(NC(=O)c2ccc([N+](=O)[O-])o2)cc1C,6,-4,5,-1,73,-66,.,.,.
OCC1OC(n2ccc3c(NO)ncnc32)C(O)C1O (centres undefined),.,-5,-6,-6,130,.,.,.,.
CCC(C)Sc1ccc(-c2nc3ccc(Cl)cn3c2NCc2ccccc2)cc1 (centres undefined),1,-3,44*,9,27,-1,28,-2,-14
O=C(/C=C/c1cccs1)N1CCC2(CC1)Oc1ccc(Cl)cc1C(=O)C21CC(c2ccccc2)=NO1 (centres undefined),0,0,61*,7,30,10,40,-1,6
O=C1C=C(c2cccc3c2sc2ccccc23)C[C@@H](c2ccc(Cl)cc2)C1,-2,12,45*,11,-26,-4,34,1,4
COc1cccc(-c2csc(N3CCN(C(=O)Nc4ccc(Cl)cc4)CC3)n2)c1,-1,-18,42*,-12,-5,-2,22,-1,2
Cc1ccccc1Oc1nc2c(C)cccn2c(=O)c1/C=C(\C#N)C(=O)Nc1c(C)n(C)n(-c2ccccc2)c1=O,-1,-1,65*,13,-4,-15,61*,1,10
O=c1oc2ccccc2n1Cc1cccc(C(F)(F)F)c1,1,2,0,4,0,6,.,.,.
COc1ccc(C)cc1NC(=O)CSc1nnc(-c2ccco2)n1N,-5,10,2,5,.,-1,.,.,.
O=C(/C=C/c1ccc2c(c1)OCO2)N1CCN(c2ccc(Cl)cc2)CC1,3,-2,47*,-12,.,1,29,2,5
CCN(CC)C(=O)C1=C(C)N(Cc2ccc(OC)cc2)C(=O)C(CC(=O)NC(c2ccccc2)c2ccccc2)C1 (centres undefined),.,2,6,.,13,.,.,.,.
